Shown are actives, neighbours in structure and some others; about 11% of the full set was active somewhere.
Lmaj promast = reduces viability of Leishmania major promastigotes. hit rate 9% among 200,000. inhibition, % at 10 µM. AID 1063. resazurin fluorescence viability;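 also: promastigotes grown with compound for 44 hours at 28 °C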
Diaph inh CS = diaphorase inhibition or chemical oxidation counter-screen; inhibition, % at 20 µM; AID 1217; hit rate 0.69% among 190,000; diaphorase resazurin-to-resorufin fluorescence, NADH, 16 min; bacterial (C. kluyveri) enzyme, not human;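 active = primary screen inhibition at 20 µM above a set limit, cut at about 50% in these data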
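System: Diaphorase enzyme from Clostridium kluyveri | Amount: Enzyme working solution with 0.14 U/mL diaphorase | Benchmarks: No-NADH positive control and DMSO neutral control | Signal: Fluorescence of resorufin formed from resazurin, Ex 544/Em 590 nm | Schedule: 16-min room-temperature incubation before reading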
Diaph act CS = diaphorase activation or chemical reduction counter-screen; AID 1229; activation factor at 20 µM; hit rate 0.005% among 190,000; Diaphorase/resazurin coupled assay, resorufin fluorescence, 16 min; hits give high values; 1 = vehicle wells, 0 = NADH-free wells;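 active = diaphorase activity raised at least twofold by the compound at 20 µM; inactive = activation factor below 2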
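Assay system: bacterial diaphorase enzyme (C. kluyveri) / Input: enzyme 0.07 U/mL final / Medium: 50 mM HEPES pH 7.4 with 4.542 mM MgCl2, 0.005% Tween 20 / Doses: single compound dose of 20 µM, 1% DMSO final / Incubation: 16 min enzyme reaction, ambient temperature / Signal: fluorescence, excitation 544 nm and emission 590 nm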
WT yeast gro inh = growth inhibition of WT yeast, mitochondrial fusion screen. mitochondrial fusion phenotypic screen, WT strain. inhibition, % at 10 µM. hit rate 2.1% among 190,000; in the data active = inhibition above about 58%; tested in S. cerevisiae
G6PDH counter = L. mesenteroides G6PDH inhibition counter-screen | Purified L. mesenteroides G6PDH, diaphorase/resazurin coupled fluorescence, 45 min | inhibition, % at 5 µM | hit rate 0.12% among 200,000
Large screens that a line does not name were inactive. Rule as the data show it, unless noted: active = inhibition above about 50%; inactive = the rest.

CC(C)(C)c1ccc(OCCNC(=S)Nc2ccccc2)cc1	WT yeast gro inh 82
CC(Oc1ccc(Cl)cc1)C(=O)N/N=C/c1ccsc1 (stereo not drawn)	none
COc1cc(NS(=O)(=O)c2ccc(OC)c(C)c2C)c(OC)cc1Cl	Lmaj promast 100
CCCCN(CC)S(=O)(=O)c1ccc(C(=O)Nc2nnc(-c3cccs3)o2)cc1	Lmaj promast 99
CCN(C(=O)COc1ccc(C)nc1[N+](=O)[O-])C1CCS(=O)(=O)C1 (stereo not drawn)	Lmaj promast 51.3
COc1ccc(N2CCN(C(=S)NC(C)c3ccccc3)CC2)cc1 (stereo not drawn)	none
COc1ccc(CCN2C(=O)CS/C2=N\NC(=O)c2ccc(C(C)(C)C)cc2)cc1OC	none
Clc1ccc(Cn2nc(-c3ccccc3)nc2-c2ccccc2)cc1	none
O=C(Cn1nc([N+](=O)[O-])nc1Br)NC(c1ccccc1)c1ccccc1	Lmaj promast 78.6
CCOc1cc(CNCC(C)C)cc(Cl)c1OCc1ccccc1	Lmaj promast 89.2
CCOc1ccc(CN2CCN(Cc3cccc4c3OCO4)CC2CCO)cc1 (stereo not drawn)	Lmaj promast 77
CCc1ccc(N(C(=O)CCC(=O)Nc2cc(C)on2)C(C(=O)NC2CCCC2)c2ccco2)cc1 (stereo not drawn)	Lmaj promast 96
COc1cc(OC)cc(C(=O)N2CCN=C2SCc2cccnc2)c1	none
COc1ccc(Cc2[nH]n3c(=O)cc(C(C)C)nc3c2-c2ccccc2)cc1	Lmaj promast 97
O=C(OCc1ccc(F)cc1)c1ccc2c(c1)-c1ccccc1C2=O	none
O=C(Cc1ccccc1)Nc1cccc([N+](=O)[O-])c1	none
O=S(=O)(c1ccc(OCC(O)CNCc2ccco2)c(Cl)c1)N1CCOCC1 (stereo not drawn)	none
C/C(=N/NC(=O)c1ccco1)c1cccc(NC(=O)c2ccc(C)o2)c1	Lmaj promast 66
CCN(CC)C(=O)C(C(=O)c1cccc([N+](=O)[O-])c1)n1cc(Cl)ccc1=O (stereo not drawn)	none
C/C(=N/NC(=O)c1ccc(Br)o1)c1cccc(NC(=O)c2ccc(C)o2)c1	Lmaj promast 92
O=C(CCCSc1ccccc1)Nc1nc(-c2ccco2)c(-c2ccco2)s1	Lmaj promast 75
O=[N+]([O-])c1cccc(-c2nc(-c3cccs3)c(-c3cccs3)[nH]2)c1	none
COc1ccc(OC)c(Nc2nc(=O)c3cccnc3s2)c1	Diaph inh CS 65.3
COc1cccc(/C=N/Nc2nc(Nc3ccccc3)nc(-n3nc(C)cc3C)n2)c1O	Lmaj promast 100
Cc1nnc(N(C)C(=O)c2ccc3c(c2)OCO3)s1	none
COc1ccc(OC)c2c1nc1n2CCS1	none
CCOc1ccc2nc(Nc3nc(CSc4nnnn4-c4ccccc4)cc(=O)[nH]3)nc(C)c2c1	Lmaj promast 50
CCCSc1cc(NCCOC(=O)CCC)c([N+](=O)[O-])c2nonc12	Diaph inh CS 51.1
CCOc1ccc(NC(=S)Nc2ccc(OCc3ccccc3)cc2)cc1	Lmaj promast 52
CC(C)CCNC(=O)Cc1ccc(Nc2nc(=S)[nH]c3ccccc23)cc1	none
CC(CCc1ccccc1)N1CCN(Cc2ccccc2)CC1 (stereo not drawn)	Lmaj promast 96.5
N/C(=N\OC(=O)Oc1ccccc1)c1cccc([N+](=O)[O-])c1	Lmaj promast 59
CC(C)N1CCN(Cc2cc(F)ccc2-n2cccn2)CC1CCO (stereo not drawn)	none
O=C1CSC(c2nn(-c3ccccc3)cc2-c2cc3ccccc3oc2=O)N1Cc1ccco1 (stereo not drawn)	Lmaj promast 52
Brc1ccc(C2Nc3cccc4cccc(c34)N2)s1	none
Cc1cc(C)cc(N=c2c([N+](=O)[O-])nn(-c3ccc4c(c3)OCCO4)n2O)c1	Lmaj promast 84.7
Cc1ccc2cc(CN(Cc3nnnn3C3CCCCC3)CC3CCCO3)c(=O)[nH]c2c1 (stereo not drawn)	Lmaj promast 94
O=C(c1cccc(C(=O)N2CCN(c3ncccn3)CC2)c1)N1CCN(c2ncccn2)CC1	none
Oc1ccc(N2CCN(C(c3ccccn3)c3nnnn3C3CCCC3)CC2)cc1 (stereo not drawn)	none
COc1ccc(OC)c(CN2CCCC(C(=O)N3CCCCC3)C2)c1 (stereo not drawn)	none
COc1cc(C2C(C#N)=C(N)Oc3c2ccc2ccccc32)ccc1OCC(=O)Nc1cccc(C)c1 (stereo not drawn)	Lmaj promast 75.7
O=C(O)c1cccnc1Br	none
O=C(Nc1nnc(-c2ccco2)o1)c1ccc(Cl)cc1	WT yeast gro inh 65
CCC(C)c1ccccc1OCCOCCN1CCCC1 (stereo not drawn)	Lmaj promast 98
CCCCSc1nnc([C@@H](NC(=O)OC(C)(C)C)C(C)C)o1	none (no result: WT yeast gro inh)
Cc1ccc2nc(SCC(=O)N/N=C/c3ccco3)cc(C)c2c1	none
CCCc1c(CC)c(=N)c2ccccc2n1C	Lmaj promast 53
CCN(CC)S(=O)(=O)c1ccc(N2CCOCC2)c(NC(=O)Cc2ccccc2F)c1	Lmaj promast 71
CCn1cc(C(=O)OCC(=O)OC2CC(C)CCC2C(C)C)c(=O)c2ccc(C)nc21 (stereo not drawn)	Lmaj promast 79.4, WT yeast gro inh 70.5
Cc1cc(F)ccc1N1CCC(N2CCN(C(C)C)C(CCO)C2)CC1 (stereo not drawn)	Lmaj promast 98
COc1ccc(CC(=O)NNC(=S)Nc2ccc(Br)cc2)cc1	none
CCN1CCN(C(=O)CN(C)S(=O)(=O)c2ccc(OC)c(C)c2)CC1	Lmaj promast 98
COc1cc(C(C(=O)NC2CCCCC2)N(Cc2ccco2)C(=O)c2cnccn2)cc(OC)c1OC (stereo not drawn)	none (no result: Diaph inh CS, Diaph act CS)
Cc1ccc(-n2c(C)cc3c2CCCC3=O)cc1	none
N=c1c2c(ncn1CCN1CCOCC1)Oc1ccc3ccccc3c1C2c1ccccc1 (stereo not drawn)	Lmaj promast 99
Cc1ccc(CNC(=O)N[C@@H](Cc2ccccc2)C(=O)O)cc1	none
CCCCCCCC(=O)N/N=C/c1ccc([N+](=O)[O-])o1	Lmaj promast 91
Cc1ccc(C(=O)N2CC3(C(C)C)CN(C(=O)c4ccc(C)cc4)CC(C(C)C)(C2)C3=O)cc1	Lmaj promast 95
COCCn1c(C)cc(C(=O)COC(=O)c2ccc[nH]c2=O)c1C	Lmaj promast 57
Cc1ccc(SCc2cn3c(C)csc3n2)cc1	WT yeast gro inh 73.9
Clc1ccc2ncc(-c3nnnn3-c3ccccc3)c(-c3ccccc3)c2c1	WT yeast gro inh 70
CN(C)CCNc1oc(COc2ccc(Cl)cc2)nc1C#N	none
COc1cc(CN2CCN(c3ccccc3C)CC2)cc([N+](=O)[O-])c1O	none
